For eleven compounds, inhibition, IC50 and Activity results are on record in ChEMBL document CHEMBL1764957, “Inhibitors and promoters of tubulin polymerization: synthesis and biological evaluation of chalcones and related dienones as potential anticancer agents” (Bioorg Med Chem, 2011).

Activity calls are given as the source filed them. The calls are words filed in the database; no cut-off is given here.

The target in test [1] is T1, Tubulin (Sus scrofa) (UniProt P02554+P02550). Description: Inhibition of pig tubulin polymerization at 25 uM. Format: protein assay. The gist of the method: (§1)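 Kit assay with porcine tubulin, standard protocol, read by fluorescent reporter enhancement. Test substances were dissolved in DMSO and run at 5 and 25. Docetaxel (stabilizing control) and vincristine (destabilizing control) were diluted in PBS and used at 3. The experiment was run twice and mean values were reported.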
T1 sequence (P02550 whole entry, looked up): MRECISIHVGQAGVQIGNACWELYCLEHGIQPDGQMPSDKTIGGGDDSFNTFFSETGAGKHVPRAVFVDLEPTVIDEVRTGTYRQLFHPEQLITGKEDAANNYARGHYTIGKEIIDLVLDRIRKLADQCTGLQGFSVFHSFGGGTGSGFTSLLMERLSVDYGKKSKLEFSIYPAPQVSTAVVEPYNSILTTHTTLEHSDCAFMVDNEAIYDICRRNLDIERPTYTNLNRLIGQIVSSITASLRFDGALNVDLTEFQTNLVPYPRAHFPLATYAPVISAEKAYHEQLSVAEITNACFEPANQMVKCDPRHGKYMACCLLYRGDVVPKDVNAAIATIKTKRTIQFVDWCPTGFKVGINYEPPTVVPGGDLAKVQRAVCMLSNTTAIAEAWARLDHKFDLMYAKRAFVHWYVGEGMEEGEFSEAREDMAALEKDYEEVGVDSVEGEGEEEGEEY
T1 sequence (P02554 whole entry, looked up): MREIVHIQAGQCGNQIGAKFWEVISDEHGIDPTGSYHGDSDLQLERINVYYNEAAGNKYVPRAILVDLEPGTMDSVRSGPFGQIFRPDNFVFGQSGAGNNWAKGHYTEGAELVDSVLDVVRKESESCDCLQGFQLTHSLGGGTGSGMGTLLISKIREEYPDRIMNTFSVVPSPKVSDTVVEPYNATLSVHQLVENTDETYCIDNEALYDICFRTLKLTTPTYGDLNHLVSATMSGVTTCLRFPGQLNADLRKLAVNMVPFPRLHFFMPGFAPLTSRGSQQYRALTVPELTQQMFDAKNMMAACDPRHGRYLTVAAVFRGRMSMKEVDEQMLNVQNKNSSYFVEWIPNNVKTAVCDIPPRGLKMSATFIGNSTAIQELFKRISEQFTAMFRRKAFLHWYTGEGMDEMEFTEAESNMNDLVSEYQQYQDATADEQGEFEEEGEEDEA

A short description of test [2]: Cytotoxicity against human 8226/LR-5 cells after 72 hrs by fluorometric assay. The format is functional, cell-based. The essentials: (§2)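 Fluorometric microculture cytotoxicity assay (FMCA). Cell suspensions (10,000–20,000 cells per mL) were exposed at 37 °C for 72 h to six concentrations from 0.016 to 50, added from DMSO stocks (at most 1% DMSO final). Cells were washed with PBS and given fluorescein diacetate (10 µg/mL). Fluorescence at 485/520 nm was read after 40 min. Survival index is relative to untreated wells. Duplicate wells, experiment repeated twice.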

The test system of test [3] is U-937/GTB. Description: Cytotoxicity against human U937/GTB cells after 72 hrs by fluorometric assay. The format is functional, cell-based. The gist of the method:
as §2

Test [4] concerns RPMI-8226. Kind of test: Cytotoxicity against human RPMI8226 cells after 72 hrs by fluorometric assay. The format is functional, cell-based. As to conditions: RPMI-8226, 72 h. The essentials: as §2
The subject of test [5] is ACHN. Kind of test: Cytotoxicity against human ACHN cells after 72 hrs by fluorometric assay. The format is functional, cell-based. The essentials:
as §2

Test [6] concerns CCRF-CEM. Kind of test: Cytotoxicity against human CCRF-CEM cells after 72 hrs by fluorometric assay. Format: functional, cell-based. The gist of the method: as §2
For test [7], the system named is H69AR. Kind of test: Cytotoxicity against human H69AR cells after 72 hrs by fluorometric assay. Format: functional, cell-based. The essentials:
as §2

Test [8] is described as follows: Cytotoxicity against human vincristine-resistant […] cells after 72 hrs by fluorometric assay. Format: functional, cell-based. The gist of the method:
as §2

Test [9] relates to NCI-H69. Description: Cytotoxicity against human NCI-H69 cells after 72 hrs by fluorometric assay. Format: functional, cell-based. As to conditions: NCI-H69, 72 h. The essentials: as §2
Test [10] can be described thus: Cytotoxicity against human 8226/DOX40 cells after 72 hrs by fluorometric assay. Format: functional, cell-based. The essentials:
as §2

Test [11] in a line: Cytotoxicity against human CEM/VM1 cells after 72 hrs by fluorometric assay. Format: functional, cell-based. The conditions noted are these: CEM-VM1, 72 h. The essentials:
as §2

For test [12], the target named is T1, Tubulin (Sus scrofa). Kind of test: Effect on pig tubulin polymerization assessed as microtubule stabilization at 3 uM. Format: protein assay. The essentials:
as §1

The target of test [13] is T1, Tubulin (Sus scrofa). Description: Inhibition of pig tubulin polymerization at 3 uM. Format: protein assay. The gist of the method: as §1
For test [14], the target named is T1, Tubulin (Sus scrofa). Description: Effect on pig tubulin polymerization assessed as microtubule stabilization at 25 uM. Format: protein assay. The gist of the method: as §1
Setting [15] is: Homo sapiens, H69AR, 72 h, read-out: IC50.

Turning to `COc1ccc(/C=C/C(=O)c2cc(Cl)cc(Br)c2O)cc1`, the inhibition entry in test [1] is “inactive”. The IC50 worked out at 46 µM in [2]; 45 µM in test [3]; 80 µM in test [4]; 49.4 µM in test [5]; 111 µM in [6]; 42.6 µM in test [7] (setting [15]). In addition, the 50% inhibitory concentration (IC50) in test [8] came out at 77 µM; in [9] it was 16.4 µM; in test [10] it was 16.9 µM; in [11], 45.8 µM.
As to `CCN(CC)c1ccc(/C=C/C(=O)c2cc(Cl)cc(Br)c2O)cc1`, the inhibition entry in test [1] is “Active”. Besides, the IC50 in test [2] came out at 9.4 µM; in [3] it was 9.3 µM; in test [4], 29.4 µM; in test [5] it was 164 µM; in [6] it was 14.8 µM; in [7] (setting [15]) it was 24.5 µM. For the same compound, the IC50 in test [8] worked out at 8.8 µM; in [9] it was 5.2 µM; in test [10], 9.7 µM; in test [11], 14.5 µM.
Turning to `O=C(/C=C(\O)c1cc(Cl)cc(Br)c1O)/C=C/c1ccccc1`, in test [1], the inhibition result is “inactive”. Also, the IC50 in test [2] was found to be 33.5 µM; in test [3], 18.1 µM; in [4], 27.9 µM; in [5], 37.8 µM; in [6] it was 34.1 µM; in test [7] (setting [15]), 25.5 µM. Also, the IC50 amounted to 23.9 µM in [8], 9.4 µM in test [9], 19.1 µM in [10] and 24.1 µM in test [11].
Regarding `O=C(/C=C/c1ccc(C(F)(F)F)cc1)c1cc(Cl)cc(Br)c1O`, in test [1], the inhibition result was “inactive”. In addition, the IC50 in test [2] stood at 22.3 µM; in [3] it was 14.9 µM; in [4], 20.8 µM; in test [5], 49.4 µM; in test [6], 15.4 µM; in test [7] (setting [15]), 33.2 µM. The half-maximal inhibitory concentration (IC50) in test [8] came out at 24.4 µM; in test [9], 11.5 µM; in test [10] it was 22.5 µM; in [11] it was 31.1 µM.
In the case of `O=C(/C=C/C=C/c1ccccc1)c1cc(Cl)cc(Br)c1O`, the inhibition entry in [1] is “Active”. Also, the IC50 in test [2] was 23.4 µM; in test [3], 36.6 µM; in test [4], 48.8 µM; in [5], 93 µM; in [6], 129 µM; in test [7] (h69ar), “Non-toxic”. Further, the IC50 came out at 31.7 µM in test [8], 19.9 µM in [9], 14.2 µM in test [10] and 48.6 µM in test [11].
In the case of `CC(=O)O[C@@]12CO[C@@H]1C[C@H](O)[C@@]1(C)C(=O)[C@H](O)C3=C(C)[C@@H](OC(=O)[C@H](O)[C@@H](NC(=O)OC(C)(C)C)c4ccccc4)C[C@@](O)([C@@H](OC(=O)c4ccccc4)[C@H]21)C3(C)C`, the result in test [12] was Active.
Take `CCN(CC)c1ccc(/C=C/C(=O)c2cc(Br)cc(Br)c2O)cc1`: in test [1], the inhibition entry was “Active”. For the same compound, the IC50 is 9.9 µM in test [2]; 8.2 µM in [3]; 26.1 µM in test [4]; 69 µM in [5]; 20.1 µM in test [6]; 38.8 µM in [7] (setting [15]). The IC50 was found to be 9.6 µM in test [8], 7.1 µM in test [9], 7.7 µM in test [10] and 13.1 µM in test [11].
As to `O=C(/C=C/c1cccs1)c1cc(Cl)cc(Br)c1O`, the inhibition result in [1] was “Active”. Also, the IC50 turned out to be 23.3 µM in test [2]; 42.5 µM in test [3]; 79 µM in test [4]; 44.2 µM in [5]; 152 µM in [6]; 56.1 µM in test [7] (setting [15]). Moreover, the IC50 in test [8] amounted to 32.6 µM; in [9], 20 µM; in test [10] it was 26.5 µM; in [11] it was 48.9 µM.
Turning to `CC[C@]1(O)C[C@H]2CN(CCc3c([nH]c4ccccc34)[C@@](C(=O)OC)(c3cc4c(cc3OC)N(C=O)[C@H]3[C@@](O)(C(=O)OC)[C@H](OC(C)=O)[C@]5(CC)C=CCN6CC[C@]43[C@@H]65)C2)C1`, the inhibition result in test [13] was “Active”.
In the case of `O=C(/C=C/c1ccccc1)c1cc(Cl)cc(Br)c1O`, in test [1], the inhibition entry is “Active”. In addition, the half-maximal inhibitory concentration (IC50) in test [2] was found to be 13.2 µM; in test [3], 20 µM; in [4], 18.7 µM; in test [5], 48.9 µM; in test [6], 37.6 µM; in test [7] (setting [15]) it was 26.4 µM. Further, the concentration for half-maximal inhibition (IC50) amounted to 24.2 µM in test [8], 10.3 µM in test [9], 12.4 µM in [10] and 22.3 µM in [11].
In the case of `O=C(/C=C/C=C/c1cn(Cc2ccccc2)c2ccccc12)c1cc(Cl)cc(Br)c1O`, the IC50 in test [2] was determined as 70 µM; in [3], 49 µM; in [4], 119 µM; in [5], 17 µM; in test [6], 280 µM; in [7] (setting [15]), 48.5 µM. Also, the IC50 turned out to be 54 µM in test [8], 11.1 µM in test [9], 42.3 µM in test [10] and 89 µM in test [11]. In addition, in [14], the result was Active.

In general, IC50 refers to the concentration needed to halve the response being measured.
